Results taken from ChEMBL document CHEMBL5661979, “Pharmacological inhibition of BMK1 suppresses tumor growth through promyelocytic leukemia protein” (Cancer Cell, 2010).
Activity calls are given as the source filed them. The calls are words filed in the database; no cut-off is given here.

How the values were obtained:
[1] = biological target: T1, Serine/threonine-protein kinase SMG1 (Homo sapiens, UniProt Q96Q15); assay: Inhibition of SMG1 in human HeLa cells lysate pre incubated for 15 mins followed by ATP acyl phosphate probe addition and measured after 10 mins by LC-MS/MS analysis; format: subcellular
T1 sequence (Q96Q15 whole entry): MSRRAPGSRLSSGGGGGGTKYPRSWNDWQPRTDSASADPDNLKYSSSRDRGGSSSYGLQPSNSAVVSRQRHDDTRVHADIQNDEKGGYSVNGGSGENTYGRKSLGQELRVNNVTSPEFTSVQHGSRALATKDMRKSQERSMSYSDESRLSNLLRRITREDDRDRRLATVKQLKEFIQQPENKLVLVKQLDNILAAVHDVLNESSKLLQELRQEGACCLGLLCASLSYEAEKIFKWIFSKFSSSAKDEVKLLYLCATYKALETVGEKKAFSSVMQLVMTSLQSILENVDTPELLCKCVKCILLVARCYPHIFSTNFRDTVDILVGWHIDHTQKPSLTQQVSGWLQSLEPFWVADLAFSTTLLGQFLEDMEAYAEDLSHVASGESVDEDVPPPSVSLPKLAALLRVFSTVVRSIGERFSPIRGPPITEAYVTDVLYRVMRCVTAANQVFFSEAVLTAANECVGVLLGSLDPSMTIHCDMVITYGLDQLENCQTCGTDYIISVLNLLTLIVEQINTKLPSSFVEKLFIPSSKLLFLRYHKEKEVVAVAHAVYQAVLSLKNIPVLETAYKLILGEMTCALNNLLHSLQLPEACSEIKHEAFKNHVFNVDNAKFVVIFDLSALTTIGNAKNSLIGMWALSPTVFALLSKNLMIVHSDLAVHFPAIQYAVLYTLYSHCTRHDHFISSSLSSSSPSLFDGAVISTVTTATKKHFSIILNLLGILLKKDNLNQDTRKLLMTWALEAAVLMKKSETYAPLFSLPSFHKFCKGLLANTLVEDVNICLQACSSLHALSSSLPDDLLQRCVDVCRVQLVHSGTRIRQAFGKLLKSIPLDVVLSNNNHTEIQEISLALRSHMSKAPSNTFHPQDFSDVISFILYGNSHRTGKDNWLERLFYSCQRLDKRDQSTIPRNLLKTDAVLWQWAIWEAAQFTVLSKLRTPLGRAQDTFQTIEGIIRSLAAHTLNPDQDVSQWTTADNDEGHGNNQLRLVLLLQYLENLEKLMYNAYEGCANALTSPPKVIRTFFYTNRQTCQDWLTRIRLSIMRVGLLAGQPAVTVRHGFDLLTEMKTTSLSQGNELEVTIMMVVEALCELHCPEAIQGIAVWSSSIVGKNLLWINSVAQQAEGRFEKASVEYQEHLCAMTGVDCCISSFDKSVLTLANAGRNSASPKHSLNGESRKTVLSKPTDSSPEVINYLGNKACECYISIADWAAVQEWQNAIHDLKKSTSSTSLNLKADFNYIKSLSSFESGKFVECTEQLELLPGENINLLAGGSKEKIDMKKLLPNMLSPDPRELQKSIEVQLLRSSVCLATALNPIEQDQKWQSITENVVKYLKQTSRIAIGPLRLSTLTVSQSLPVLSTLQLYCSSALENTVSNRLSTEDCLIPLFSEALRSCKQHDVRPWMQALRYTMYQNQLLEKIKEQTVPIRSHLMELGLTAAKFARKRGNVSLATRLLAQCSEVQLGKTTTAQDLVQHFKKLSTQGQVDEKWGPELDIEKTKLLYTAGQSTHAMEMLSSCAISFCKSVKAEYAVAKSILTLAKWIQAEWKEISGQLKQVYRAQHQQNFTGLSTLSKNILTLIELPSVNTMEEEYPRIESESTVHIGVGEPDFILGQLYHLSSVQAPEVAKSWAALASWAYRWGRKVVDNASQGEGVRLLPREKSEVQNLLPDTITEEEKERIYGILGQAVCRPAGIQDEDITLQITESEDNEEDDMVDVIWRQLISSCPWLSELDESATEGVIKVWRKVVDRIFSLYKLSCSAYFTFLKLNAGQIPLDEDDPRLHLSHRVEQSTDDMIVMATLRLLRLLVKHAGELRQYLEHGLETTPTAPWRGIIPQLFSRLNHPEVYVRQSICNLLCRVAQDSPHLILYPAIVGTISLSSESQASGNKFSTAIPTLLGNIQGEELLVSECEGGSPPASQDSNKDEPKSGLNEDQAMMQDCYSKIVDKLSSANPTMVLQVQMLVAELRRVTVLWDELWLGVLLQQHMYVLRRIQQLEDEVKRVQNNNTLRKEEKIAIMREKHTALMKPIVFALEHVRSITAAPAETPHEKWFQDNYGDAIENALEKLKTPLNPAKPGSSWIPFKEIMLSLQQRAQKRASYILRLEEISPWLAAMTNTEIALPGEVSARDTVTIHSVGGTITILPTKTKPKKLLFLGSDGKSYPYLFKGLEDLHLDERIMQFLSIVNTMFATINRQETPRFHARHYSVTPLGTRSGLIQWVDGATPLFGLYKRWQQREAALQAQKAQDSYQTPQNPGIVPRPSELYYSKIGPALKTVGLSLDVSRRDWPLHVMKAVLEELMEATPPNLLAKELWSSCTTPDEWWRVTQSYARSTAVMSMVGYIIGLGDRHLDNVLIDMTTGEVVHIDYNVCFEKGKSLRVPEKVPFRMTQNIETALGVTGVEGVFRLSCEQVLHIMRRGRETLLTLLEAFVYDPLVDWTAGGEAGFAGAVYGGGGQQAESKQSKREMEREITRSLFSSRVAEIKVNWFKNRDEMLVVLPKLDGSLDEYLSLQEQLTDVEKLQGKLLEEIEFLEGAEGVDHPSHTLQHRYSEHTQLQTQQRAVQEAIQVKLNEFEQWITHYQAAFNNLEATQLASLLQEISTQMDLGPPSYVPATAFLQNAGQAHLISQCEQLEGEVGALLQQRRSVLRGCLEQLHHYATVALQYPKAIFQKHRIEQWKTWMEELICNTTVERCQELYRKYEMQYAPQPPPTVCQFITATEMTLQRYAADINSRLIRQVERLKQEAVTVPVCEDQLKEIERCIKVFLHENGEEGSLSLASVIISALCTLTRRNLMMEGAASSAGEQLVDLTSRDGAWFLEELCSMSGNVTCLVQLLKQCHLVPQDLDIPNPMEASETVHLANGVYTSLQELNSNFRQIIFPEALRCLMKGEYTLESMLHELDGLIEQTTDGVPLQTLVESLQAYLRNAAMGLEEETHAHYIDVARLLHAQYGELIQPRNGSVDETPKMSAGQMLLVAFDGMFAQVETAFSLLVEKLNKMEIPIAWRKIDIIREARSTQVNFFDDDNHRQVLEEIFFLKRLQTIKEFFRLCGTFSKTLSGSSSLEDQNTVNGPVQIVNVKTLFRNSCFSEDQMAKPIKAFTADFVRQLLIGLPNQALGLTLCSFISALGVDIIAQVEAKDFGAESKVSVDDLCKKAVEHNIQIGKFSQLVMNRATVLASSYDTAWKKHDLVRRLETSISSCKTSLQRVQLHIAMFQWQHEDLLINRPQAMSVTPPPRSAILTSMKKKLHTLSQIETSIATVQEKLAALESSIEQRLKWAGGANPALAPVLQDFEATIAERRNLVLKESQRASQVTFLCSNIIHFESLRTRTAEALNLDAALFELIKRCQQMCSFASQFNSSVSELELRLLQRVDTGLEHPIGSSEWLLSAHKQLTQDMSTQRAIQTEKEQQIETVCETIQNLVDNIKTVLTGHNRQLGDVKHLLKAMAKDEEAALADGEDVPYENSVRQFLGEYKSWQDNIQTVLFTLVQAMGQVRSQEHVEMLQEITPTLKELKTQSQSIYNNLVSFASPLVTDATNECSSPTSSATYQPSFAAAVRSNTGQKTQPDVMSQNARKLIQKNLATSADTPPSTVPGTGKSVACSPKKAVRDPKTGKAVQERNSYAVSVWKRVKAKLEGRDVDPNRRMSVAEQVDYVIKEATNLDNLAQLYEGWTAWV

[2] = biological target: Serine/threonine-protein kinase MARK1 (Homo sapiens, UniProt Q9P0L2); assay: Inhibition of MARK1 in human HeLa cells lysate pre incubated for 15 mins followed by ADP acyl phosphate probe addition and measured after 10 mins by LC-MS/MS analysis; format: subcellular
[3] = Half life in Sprague-Dawley rat at 1 mg/kg, iv measured up to 8 hrs by LC-MS/MS analysis; format: ADME, organism-based; conditions: in vivo
[4] = biological target: T2, Ribosomal protein S6 kinase beta-2 (Homo sapiens, UniProt Q9UBS0); assay: Inhibition of P70S6KB in human HeLa cells lysate at 50 uM pre incubated for 15 mins followed by ATP acyl phosphate probe addition and measured after 10 mins by LC-MS/MS analysis relative to control; format: subcellular; conditions: time 25.0 min
T2 sequence (Q9UBS0 whole entry): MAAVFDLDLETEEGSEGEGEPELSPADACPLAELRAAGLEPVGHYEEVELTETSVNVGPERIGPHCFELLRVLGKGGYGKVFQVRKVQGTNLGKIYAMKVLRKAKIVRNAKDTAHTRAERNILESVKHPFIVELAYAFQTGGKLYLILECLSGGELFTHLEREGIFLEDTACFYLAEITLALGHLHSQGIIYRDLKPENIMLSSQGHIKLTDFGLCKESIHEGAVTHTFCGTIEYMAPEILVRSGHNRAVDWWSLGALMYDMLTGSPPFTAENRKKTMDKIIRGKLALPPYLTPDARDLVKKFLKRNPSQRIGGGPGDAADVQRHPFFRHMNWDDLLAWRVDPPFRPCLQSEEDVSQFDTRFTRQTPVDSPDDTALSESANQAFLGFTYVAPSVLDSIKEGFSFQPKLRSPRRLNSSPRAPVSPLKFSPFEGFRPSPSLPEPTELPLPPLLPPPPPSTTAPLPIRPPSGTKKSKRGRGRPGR

[5] = biological target: Microtubule-associated serine/threonine-protein kinase 3 (Homo sapiens, UniProt O60307); assay: Inhibition of MAST3 in human HeLa cells lysate at 50 uM pre incubated for 15 mins followed by ATP acyl phosphate probe addition and measured after 10 mins by LC-MS/MS analysis relative to control; format: subcellular; conditions: time 25.0 min
[6] = biological target: T3, Dual specificity mitogen-activated protein kinase kinase 5 (Homo sapiens) (UniProt Q13163); assay: Inhibition of MAP2K5 in human HeLa cells lysate upto 50 uM pre incubated for 15 mins followed by ADP acyl phosphate probe addition and measured after 10 mins by LC-MS/MS analysis; format: subcellular; conditions: time 25.0 min
T3 sequence (whole entry): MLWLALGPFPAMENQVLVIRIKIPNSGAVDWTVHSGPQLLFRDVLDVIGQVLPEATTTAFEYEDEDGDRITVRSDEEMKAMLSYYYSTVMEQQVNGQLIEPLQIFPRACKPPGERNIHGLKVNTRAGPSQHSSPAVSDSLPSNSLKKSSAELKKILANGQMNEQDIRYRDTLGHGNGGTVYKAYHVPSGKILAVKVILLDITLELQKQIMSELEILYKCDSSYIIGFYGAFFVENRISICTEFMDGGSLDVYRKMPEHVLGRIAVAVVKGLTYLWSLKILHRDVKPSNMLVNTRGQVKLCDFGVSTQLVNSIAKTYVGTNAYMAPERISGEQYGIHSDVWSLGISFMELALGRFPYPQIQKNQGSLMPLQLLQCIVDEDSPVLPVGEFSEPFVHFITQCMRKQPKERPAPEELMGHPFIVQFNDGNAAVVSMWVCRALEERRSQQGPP

[7] = Inhibition of SRPK1/2 in human HeLa cells lysate at 2 uM pre incubated for 15 mins followed by ADP acyl phosphate probe addition and measured after 10 mins by LC-MS/MS analysis relative to control; conditions: 25 min, condition cancer
[8] = biological target: Tyrosine-protein kinase JAK1 (Homo sapiens, UniProt P23458); assay: Inhibition of JAK1 domain 2 in human HeLa cells lysate at 10 uM pre incubated for 15 mins followed by ATP acyl phosphate probe addition and measured after 10 mins by LC-MS/MS analysis relative to control; format: subcellular; conditions: time 25.0 min
[9] = biological target: T1, Serine/threonine-protein kinase SMG1; assay: Inhibition of SMG1 in human HeLa cells lysate at 2 uM pre incubated for 15 mins followed by ATP acyl phosphate probe addition and measured after 10 mins by LC-MS/MS analysis relative to control; format: subcellular; conditions: time 25.0 min
[10] = biological target: Activated CDC42 kinase 1 (Homo sapiens, UniProt Q07912); assay: Inhibition of ACK1 in human HeLa cells lysate pre incubated for 15 mins followed by ADP acyl phosphate probe addition and measured after 10 mins by LC-MS/MS analysis; format: subcellular
Chain of Activated CDC42 kinase 1 (Q07912 whole entry, the tested form may be a part): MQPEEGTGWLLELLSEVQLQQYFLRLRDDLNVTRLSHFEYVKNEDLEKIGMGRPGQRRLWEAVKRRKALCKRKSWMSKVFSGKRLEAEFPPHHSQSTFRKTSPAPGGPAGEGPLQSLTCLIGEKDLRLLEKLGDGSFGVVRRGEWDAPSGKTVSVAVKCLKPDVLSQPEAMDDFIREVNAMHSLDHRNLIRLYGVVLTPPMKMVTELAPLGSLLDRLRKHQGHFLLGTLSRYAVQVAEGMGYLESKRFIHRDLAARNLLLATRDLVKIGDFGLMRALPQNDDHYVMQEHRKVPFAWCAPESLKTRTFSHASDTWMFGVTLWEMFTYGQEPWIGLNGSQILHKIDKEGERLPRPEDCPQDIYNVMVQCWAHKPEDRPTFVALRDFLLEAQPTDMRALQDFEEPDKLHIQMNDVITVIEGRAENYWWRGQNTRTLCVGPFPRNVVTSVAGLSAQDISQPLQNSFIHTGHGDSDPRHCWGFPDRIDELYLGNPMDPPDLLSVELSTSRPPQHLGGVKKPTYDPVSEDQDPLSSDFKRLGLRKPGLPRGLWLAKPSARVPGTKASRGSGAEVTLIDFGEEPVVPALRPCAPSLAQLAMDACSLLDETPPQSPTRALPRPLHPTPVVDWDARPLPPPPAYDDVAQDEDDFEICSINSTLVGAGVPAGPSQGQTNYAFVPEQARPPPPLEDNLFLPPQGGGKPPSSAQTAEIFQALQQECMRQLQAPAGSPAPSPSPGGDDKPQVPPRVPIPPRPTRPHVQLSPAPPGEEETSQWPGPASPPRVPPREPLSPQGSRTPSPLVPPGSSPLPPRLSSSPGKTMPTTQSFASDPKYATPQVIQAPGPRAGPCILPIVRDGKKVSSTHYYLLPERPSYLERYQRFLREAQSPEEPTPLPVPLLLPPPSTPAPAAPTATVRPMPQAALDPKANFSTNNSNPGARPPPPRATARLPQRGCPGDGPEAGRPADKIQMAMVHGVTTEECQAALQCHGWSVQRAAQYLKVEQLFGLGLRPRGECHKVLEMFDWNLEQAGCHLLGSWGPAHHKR
How it was run: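 HeLa cell lysate (5 mg/mL total protein) preincubated 15 min with inhibitor at 50, 10, 2, 0.8 and 0 μM, then ATP or ADP acylphosphate probe added (5 μM final) for 10 min. Reaction stopped with urea, then targeted LC-MS/MS. Up to four fragment ions per kinase peptide-probe conjugate were used. % inhibition was taken versus untreated lysate. Run in duplicate.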

[11] = biological target: Serine/threonine-protein kinase ULK3 (Homo sapiens, UniProt Q6PHR2); assay: Inhibition of ULK3 in human HeLa cells lysate pre incubated for 15 mins followed by ADP acyl phosphate probe addition and measured after 10 mins by LC-MS/MS analysis; format: subcellular
[12] = biological target: Ephrin type-B receptor 4 (Homo sapiens, UniProt P54760); assay: Inhibition of EphB4 in human HeLa cells lysate pre incubated for 15 mins followed by ATP acyl phosphate probe addition and measured after 10 mins by LC-MS/MS analysis; format: subcellular
[13] = biological target: T2, Ribosomal protein S6 kinase beta-2; assay: Inhibition of P70S6KB in human HeLa cells lysate at 2 uM pre incubated for 15 mins followed by ATP acyl phosphate probe addition and measured after 10 mins by LC-MS/MS analysis relative to control; format: subcellular; conditions: time 25.0 min
[14] = biological target: Serine/threonine-protein kinase 38 (Homo sapiens, UniProt Q15208); assay: Inhibition of NDR1 in human HeLa cells lysate at 2 uM pre incubated for 15 mins followed by ATP acyl phosphate probe addition and measured after 10 mins by LC-MS/MS analysis relative to control; format: subcellular; conditions: time 25.0 min
[15] = biological target: MAP/microtubule affinity-regulating kinase 3 (Homo sapiens, UniProt P27448); assay: Inhibition of MARK3 in human HeLa cells lysate pre incubated for 15 mins followed by ADP acyl phosphate probe addition and measured after 10 mins by LC-MS/MS analysis; format: subcellular
[16] = biological target: Cyclin-dependent kinase 13 (Homo sapiens, UniProt Q14004); assay: Inhibition of CHED in human HeLa cells lysate at 2 uM pre incubated for 15 mins followed by ADP acyl phosphate probe addition and measured after 10 mins by LC-MS/MS analysis relative to control; format: subcellular; conditions: time 25.0 min
How it was run: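 KiNativ profiling in HeLa lysate (5 mg/mL total protein). Lysate incubated 15 min with inhibitor at 50, 10, 2, 0.8 or 0 μM. ATP or ADP acylphosphate probe then added (5 μM final) and reacted 10 min. Reaction stopped with urea and analysed by targeted MS, using up to four fragment ions per kinase peptide-probe conjugate. % inhibition taken against untreated lysate. Run in duplicate.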

[17] = biological target: Cyclin-dependent kinase 15 (Homo sapiens, UniProt Q96Q40); assay: Inhibition of PFTAIRE2 in human HeLa cells lysate pre incubated for 15 mins followed by ADP acyl phosphate probe addition and measured after 10 mins by LC-MS/MS analysis; format: subcellular
[18] = Toxicity in C57Bl/6 mouse assessed as effect on amylase level at 50 mg/kg, ip for 14 days (reference value: 1027 U/L); format: organism-based; conditions: in vivo, 336 h, time 14 day

CCOc1cc(N2CCC(O)CC2)ccc1Nc1ncc2c(n1)N(C)c1ccccc1C(=O)N2C
IC50 [1]: > 50 µM
IC50 [2]: > 50 µM
half-life [3]: 2 h
inhibition [4]: 3%
inhibition [5]: -5.8%
inhibition [6]: inactive
inhibition at 2 µM [7]: 12.7%
inhibition [8]: -5.7%
inhibition [9]: 1.8%
IC50 [10]: 18 µM
IC50 [11]: > 50 µM
IC50 [12]: > 50 µM
inhibition [13]: 1.9%
inhibition [14]: -4.3%
IC50 [15]: > 50 µM
inhibition [16]: 28.1%
IC50 [17]: > 50 µM
Activity [18]: 664 U/L
